Values belong to the molecule of their own block, whether it stands above or below them.
Key:
PC-3 [1] = assay: Antiproliferative activity against human PC3 cells after 3 days by WST-1 assay; assay type: functional, cell-based; conditions: PC-3, 72 h
Summary of the method: (§1)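 Cells from ATCC; PC-3 and LNCaP grown in RPMI-1640 and DU145 in EMEM, each with 10% FBS and 1% penicillin/streptomycin, 37 °C, 5% CO2. Seeded 3,200 cells/well and exposed for 3 days to at least five doses, with DMSO as vehicle control. WST-1 reagent added for 3 h at 37 °C, absorbance read at 430 nm. IC50 taken from a linear inhibition plot; mean ± SD of three independent experiments.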

LNCaP = assay: Antiproliferative activity against human LNCAP cells after 3 days by WST-1 assay; assay type: functional, cell-based; conditions: 72 h; summary of the method: as §1
DU-145 = assay: Antiproliferative activity against human DU145 cells after 3 days by WST-1 assay; assay type: functional, cell-based; conditions: DU-145, 72 h; summary of the method: as §1
PC-3 [2] = assay: Cell cycle arrest in human PC3 cells assessed as accumulation at G0/G1 phase at 10 uM after 24 hrs by propidium iodide staining-based flow cytometry (reference value: 37.5%); assay type: functional
PC-3 [3] = assay: Induction of apoptosis in human PC3 cells assessed as viable cells at 100 uM after 16 hrs by F2N12S and CYTOX AADvanced double staining-based flow cytometric analysis (reference value: 95%); assay type: functional; conditions: PC-3, 16 h, read-out: Activity
PC-3 [4] = assay: Induction of apoptosis in human PC3 cells assessed as viable cells at 1 uM after 16 hrs by F2N12S and CYTOX AADvanced double staining-based flow cytometric analysis (reference value: 95%); assay type: functional; conditions: PC-3, 16 h, read-out: Activity
PC-3 [5] = assay: Induction of apoptosis in human PC3 cells assessed as viable cells at 10 uM after 16 hrs by F2N12S and CYTOX AADvanced double staining-based flow cytometric analysis (reference value: 95%); assay type: functional; conditions: PC-3, 16 h, read-out: Activity
PC-3 [6] = assay: Cell cycle arrest in human PC3 cells assessed as accumulation at G2/M phase at 20 uM after 24 hrs by propidium iodide staining-based flow cytometry (reference value: 27.8%); assay type: functional
PC-3 [7] = assay: Cell cycle arrest in human PC3 cells assessed as accumulation at G0/G1 phase at 20 uM after 24 hrs by propidium iodide staining-based flow cytometry (reference value: 37.5%); assay type: functional
PC-3 [8] = assay: Cell cycle arrest in human PC3 cells assessed as accumulation at G2/M phase at 10 uM after 16 hrs by propidium iodide staining-based flow cytometry (reference value: 32.3%); assay type: functional
PC-3 [9] = assay: Induction of apoptosis in human PC3 cells assessed as necrotic cells at 10 uM after 16 hrs by F2N12S and CYTOX AADvanced double staining-based flow cytometric analysis (reference value: 2 to 3%); assay type: functional
PC-3 [10] = assay: Induction of apoptosis in human PC3 cells assessed as necrotic cells at 50 uM after 16 hrs by F2N12S and CYTOX AADvanced double staining-based flow cytometric analysis (reference value: 2 to 3%); assay type: functional
PC-3 [11] = assay: Induction of apoptosis in human PC3 cells assessed as necrotic cells at 30 uM after 16 hrs by F2N12S and CYTOX AADvanced double staining-based flow cytometric analysis (reference value: 2 to 3%); assay type: functional
PC-3 [12] = assay: Induction of apoptosis in human PC3 cells assessed as viable cells at 5 uM after 16 hrs by F2N12S and CYTOX AADvanced double staining-based flow cytometric analysis (reference value: 95%); assay type: functional; conditions: PC-3, 16 h, read-out: Activity
PC-3 [13] = assay: Cell cycle arrest in human PC3 cells assessed as accumulation at G0/G1 phase at 10 uM after 16 hrs by propidium iodide staining-based flow cytometry (reference value: 34.1%); assay type: functional
PC-3 [14] = assay: Cell cycle arrest in human PC3 cells assessed as accumulation at S phase at 20 uM after 16 hrs by propidium iodide staining-based flow cytometry (reference value: 9.9%); assay type: functional
PC-3 [15] = assay: Cell cycle arrest in human PC3 cells assessed as accumulation at S phase at 20 uM after 24 hrs by propidium iodide staining-based flow cytometry (reference value: 8.0%); assay type: functional
PC-3 [16] = assay: Induction of apoptosis in human PC3 cells assessed as viable cells at 30 uM after 16 hrs by F2N12S and CYTOX AADvanced double staining-based flow cytometric analysis (reference value: 95%); assay type: functional; conditions: PC-3, 16 h, read-out: Activity
PC-3 [17] = assay: Cell cycle arrest in human PC3 cells assessed as accumulation at S phase at 10 uM after 16 hrs by propidium iodide staining-based flow cytometry (reference value: 9.9%); assay type: functional
PC-3 [18] = assay: Cell cycle arrest in human PC3 cells assessed as accumulation at G2/M phase at 20 uM after 16 hrs by propidium iodide staining-based flow cytometry (reference value: 32.3%); assay type: functional
PC-3 [19] = assay: Induction of apoptosis in human PC3 cells assessed as apoptotic cells at 1 uM after 16 hrs by F2N12S and CYTOX AADvanced double staining-based flow cytometric analysis (reference value: 2 to 3%); assay type: functional
PC-3 [20] = assay: Induction of apoptosis in human PC3 cells assessed as apoptotic cells at 50 uM after 16 hrs by F2N12S and CYTOX AADvanced double staining-based flow cytometric analysis (reference value: 2 to 3%); assay type: functional
PC-3 [21] = assay: Induction of apoptosis in human PC3 cells assessed as viable cells at 50 uM after 16 hrs by F2N12S and CYTOX AADvanced double staining-based flow cytometric analysis (reference value: 95%); assay type: functional; conditions: PC-3, 16 h, read-out: Activity
PC-3 [22] = assay: Induction of apoptosis in human PC3 cells assessed as necrotic cells at 1 uM after 16 hrs by F2N12S and CYTOX AADvanced double staining-based flow cytometric analysis (reference value: 2 to 3%); assay type: functional
PC-3 [23] = assay: Cell cycle arrest in human PC3 cells assessed as accumulation at G2/M phase at 10 uM after 24 hrs by propidium iodide staining-based flow cytometry (reference value: 27.8%); assay type: functional
PC-3 [24] = assay: Induction of apoptosis in human PC3 cells assessed as necrotic cells at 100 uM after 16 hrs by F2N12S and CYTOX AADvanced double staining-based flow cytometric analysis (reference value: 2 to 3%); assay type: functional
PC-3 [25] = assay: Induction of apoptosis in human PC3 cells assessed as apoptotic cells at 5 uM after 16 hrs by F2N12S and CYTOX AADvanced double staining-based flow cytometric analysis (reference value: 2 to 3%); assay type: functional
PC-3 [26] = assay: Induction of apoptosis in human PC3 cells assessed as apoptotic cells at 20 uM after 16 hrs by F2N12S and CYTOX AADvanced double staining-based flow cytometric analysis (reference value: 2 to 3%); assay type: functional
PC-3 [27] = assay: Induction of apoptosis in human PC3 cells assessed as necrotic cells at 5 uM after 16 hrs by F2N12S and CYTOX AADvanced double staining-based flow cytometric analysis (reference value: 2 to 3%); assay type: functional
PC-3 [28] = assay: Induction of apoptosis in human PC3 cells assessed as apoptotic cells at 100 uM after 16 hrs by F2N12S and CYTOX AADvanced double staining-based flow cytometric analysis (reference value: 2 to 3%); assay type: functional
PC-3 [29] = assay: Induction of apoptosis in human PC3 cells assessed as necrotic cells at 20 uM after 16 hrs by F2N12S and CYTOX AADvanced double staining-based flow cytometric analysis (reference value: 2 to 3%); assay type: functional
PWR-1E = assay: Antiproliferative activity against human PWR-1E cells after 3 days by WST-1 assay; assay type: cell-based; conditions: 72 h
Summary of the method: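 PWR-1E benign prostate epithelial cells grown in keratinocyte serum-free medium with bovine pituitary extract and recombinant human EGF. Seeded 3,200 cells/well and treated for 3 days at 37 °C, with DMSO as vehicle control. WST-1 reagent added for 3 h, absorbance read at 430 nm. IC50 from a linear inhibition plot over at least five doses; mean ± SD, n = 3.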

PC-3 [30] = assay: Induction of apoptosis in human PC3 cells assessed as apoptotic cells at 30 uM after 16 hrs by F2N12S and CYTOX AADvanced double staining-based flow cytometric analysis (reference value: 2 to 3%); assay type: functional
PC-3 [31] = assay: Cell cycle arrest in human PC3 cells assessed as accumulation at G0/G1 phase at 20 uM after 16 hrs by propidium iodide staining-based flow cytometry (reference value: 34.1%); assay type: functional
PC-3 [32] = assay: Cell cycle arrest in human PC3 cells assessed as accumulation at S phase at 10 uM after 24 hrs by propidium iodide staining-based flow cytometry (reference value: 8.0%); assay type: functional
PC-3 [33] = assay: Induction of apoptosis in human PC3 cells assessed as apoptotic cells at 10 uM after 16 hrs by F2N12S and CYTOX AADvanced double staining-based flow cytometric analysis (reference value: 2 to 3%); assay type: functional
PC-3 [34] = assay: Induction of apoptosis in human PC3 cells assessed as viable cells at 20 uM after 16 hrs by F2N12S and CYTOX AADvanced double staining-based flow cytometric analysis (reference value: 95%); assay type: functional; conditions: PC-3, 16 h, read-out: Activity

Structure (SMILES): COc1cc(-c2oc3ccccc3c(=O)c2OC(C)C)cc(OC)c1OC
IC50 (PC-3 [1]): 21.2 µM
IC50 (LNCaP): 8.8 µM
IC50 (DU-145): > 50 µM

Structure (SMILES): CCOc1c(-c2cc(OC)c(OC)c(OC)c2)oc2ccccc2c1=O
Activity (PC-3 [2]): 40.8%
IC50 (PC-3 [1]): 0.9 µM
viability at 100 µM (PC-3 [3]): 91%
viability at 1 µM (PC-3 [4]): 94%
viability at 10 µM (PC-3 [5]): 95%
Activity (PC-3 [6]): 17.9%
Activity (PC-3 [7]): 48.6%
Activity (PC-3 [8]): 22.2%
Activity (PC-3 [9]): 3%
IC50 (LNCaP): 5.4 µM
Activity (PC-3 [10]): 5%
Activity (PC-3 [11]): 3%
viability at 5 µM (PC-3 [12]): 95%
Activity (PC-3 [13]): 55.7%
Activity (PC-3 [14]): 4.6%
Activity (PC-3 [15]): 11.8%
IC50 (DU-145): 6.2 µM
viability at 30 µM (PC-3 [16]): 94%
Activity (PC-3 [17]): 7.7%
Activity (PC-3 [18]): 24.5%
Activity (PC-3 [19]): 3%
Activity (PC-3 [20]): 5%
viability at 50 µM (PC-3 [21]): 92%
Activity (PC-3 [22]): 3%
Activity (PC-3 [23]): 19.3%
Activity (PC-3 [24]): 6%
Activity (PC-3 [25]): 3%
Activity (PC-3 [26]): 5%
Activity (PC-3 [27]): 3%
Activity (PC-3 [28]): 6%
Activity (PC-3 [29]): 5%
IC50 (PWR-1E): 8.05 µM
Activity (PC-3 [30]): 3%
Activity (PC-3 [31]): 59%
Activity (PC-3 [32]): 18.7%
Activity (PC-3 [33]): 3%
viability at 20 µM (PC-3 [34]): 93%

Structure (SMILES): O=c1c(O)c(-c2ccc(O)c(O)c2)oc2cc(O)ccc12 [FISETIN]
IC50 (PC-3 [1]): > 50 µM
IC50 (LNCaP): 34.1 µM
IC50 (DU-145): > 50 µM

Structure (SMILES): O=c1c(O)c(-c2ccc(O)c(O)c2)oc2cc(O)cc(O)c12 [QUERCETIN]
IC50 (PC-3 [1]): > 100 µM
IC50 (DU-145): > 100 µM

Structure (SMILES): CCCC(C)Oc1c(-c2cc(OC)c(OC)c(OC)c2)oc2ccccc2c1=O (stereo unspecified)
IC50 (PC-3 [1]): 49.3 µM
IC50 (LNCaP): 15.1 µM
IC50 (DU-145): > 50 µM

Further lines, results first:

IC50 (PC-3 [1]): 2.6 µM
IC50 (LNCaP): 7.6 µM
IC50 (DU-145): 24.2 µM
Structure (SMILES): CCCN(CCC)CCCCCOc1c(-c2cc(OC)c(OC)c(OC)c2)oc2ccccc2c1=O

IC50 (PC-3 [1]): 7.9 µM
IC50 (LNCaP): 9.7 µM
IC50 (DU-145): 12.5 µM
Structure (SMILES): CCCCCN(CCCCC)CCCCOc1c(-c2cc(OC)c(OC)c(OC)c2)oc2ccccc2c1=O

IC50 (PC-3 [1]): 7.1 µM
IC50 (LNCaP): 9 µM
IC50 (DU-145): 15.7 µM
Structure (SMILES): CCCCN(CCCC)CCCOc1c(-c2cc(OC)c(OC)c(OC)c2)oc2ccccc2c1=O

IC50 (PC-3 [1]): 5.3 µM
IC50 (LNCaP): 7.8 µM
IC50 (DU-145): 15.3 µM
Structure (SMILES): CCCCN(CCCC)CCCCOc1c(-c2cc(OC)c(OC)c(OC)c2)oc2ccccc2c1=O

IC50 (PC-3 [1]): 12.8 µM
IC50 (LNCaP): 8.9 µM
IC50 (DU-145): > 50 µM
Structure (SMILES): CCCCOc1c(-c2cc(OC)c(OC)c(OC)c2)oc2ccccc2c1=O

IC50 (PC-3 [1]): 29.2 µM
IC50 (LNCaP): 19.6 µM
IC50 (DU-145): > 50 µM
Structure (SMILES): CCCCCCOc1c(-c2cc(OC)c(OC)c(OC)c2)oc2ccccc2c1=O

From ChEMBL document CHEMBL4043132, “3-O-Substituted-3',4',5'-trimethoxyflavonols: Synthesis and cell-based evaluation as anti-prostate cancer agents” (Bioorg Med Chem, 2017)
